# High-throughput results (PubChem BioAssay)
# A selection: hits, their analogues and other compounds. The true share with any hit is near 2.3%.
# EWS-Fli inh – EWS/Fli transcriptional activity inhibition; A673 NR0B1-luciferase reporter, viability-normalised; inhibition, % at 12.6 µM; hit rate 0.67% among 350,000;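 active = mean inhibition of at least 50% after viability correction, with every replicate also passing that limit; inconclusive = mean reaches 50% but only one of two replicates passes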;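 note: firefly luciferase signal divided by Alamar Blue viability fluorescence both relative to DMSO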
# HIV Env fusion – blocks HIV Env-driven cell-cell fusion. AID 651610. inhibition, % at 12.3 µM. HeLa-JRFL Env/CEM21 cell fusion, luciferase. hit rate 1.1% among 360,000;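 active = mean replicate inhibition score of at least 50 and every replicate individually at or above 50; inconclusive = only one of the two criteria met; inactive = mean below 50 and not all replicates reaching 50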;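 note: 0% = plate neutral controls and 100% = maraviroc near 300 nM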
# PAX8 reporter – PAX8 transcriptional activity inhibition; RMG-I TPO-luciferase reporter, SteadyGlo, 24 h; inhibition, % at 12.6 µM; hit rate 1.2% among 360,000;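 active = mean replicate inhibition at least 60% with every replicate also reaching 60%; inconclusive = only one of the two criteria is met; inactive = mean below 60% and not all replicates reaching 60%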;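 note: luciferase light reporting Pax8 driven TPO promoter activity; plate controls were median of neutral control wells for no effect and mitoxantrone controls for full effect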
# CFTR F508del cor – correctors of CFTR F508del function in bronchial epithelial cells; activity (quench increase), % at 7.58 µM; CFBE cells, YFP halide quenching; stimulated with forskolin plus potentiator P3; % fluorescence drop versus neutral controls; hit rate 0.36% among 350,000; AID 720511;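 active = mean added fluorescence quench of at least 8% versus neutral control, with both replicates also reaching 8%; inconclusive = only one of the mean or replicate conditions met; inactive = mean below 8% and not both replicates reaching 8%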;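 note: cells transiently co-express mutant CFTR-F508del with the halide-sensitive YFP; corrector assay measuring rescue of mutant channel to the surface after 24 h compound exposure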
# PGC1a acetyl inh – lowers PGC1a acetylation signal in U2OS cells; inhibition, % at 15.6 µM; AlphaScreen anti-acetyl-lysine; with virally co-expressed GCN5 acetyltransferase; hit rate 0.17% among 350,000;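 active = every replicate shows inhibition of at least 40%; inconclusive = mean inhibition at least 40% but some replicate below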;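 note: 0% = neutral control wells and 100% = positive control wells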
# FN deposition inh – fibronectin deposition inhibition. hit rate 0.086% among 350,000. AH1F fibroblasts, Alexa488-fibronectin deposition fluorescence, overnight. inhibition, % at 12.6 µM;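 active = mean inhibition across replicates of 30% or more, regardless of how many single replicates reach that level; inconclusive = mean under 30% yet at least half of replicates reach 30%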;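 note: positive control wells lacked labelled fibronectin entirely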
#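 material = AH1F fibroblast monolayer depositing Alexa488-labelled fibronectin into matrix | amount = 10000 AH1F cells/well | buffer or medium = DMEM plus 2% serum, read in PBS | incubation = 1 h cell adhesion before compound, then overnight fibronectin incubation | detection = fluorescence at 485 nm excitation, 525 nm emission | evaluation = percent inhibition as loss of matrix-bound fibronectin fluorescence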
# An asterisk follows results filed as active; ? = inconclusive; / = no result shown; ! = not active in a repeat; [ ] = another dose, or the depositor's remark.
SMILES,EWS-Fli inh,HIV Env fusion,PAX8 reporter,CFTR F508del cor,PGC1a acetyl inh,FN deposition inh
O=C(CCN1C(=O)S/C(=C\c2ccccc2)C1=O)N1CCCCC1,-42.4,10.9,-40.9,0.5,/,-5.4
O=C(CNC(=O)c1cccs1)Nc1cccc(S(=O)(=O)N2CCOCC2)c1,3.8,61.0*,9.4,-1.0,3.4,/
C[C@H](CO)N1C[C@H](C)[C@@H](CN(C)Cc2ccccc2)OCCCC[C@H](C)Oc2ccc(NC(=O)CCC(F)(F)F)cc2C1=O,1.3,-5.1[16.7 µM],18.5,2.1,-8.9,-8.8
C[C@@H]1CN(C)C(=O)c2ccccc2O[C@H]1CN(C)S(C)(=O)=O,/,/,/,/,/,4.5
COc1cccc(C(=O)Nc2ccc3c(c2)C(=O)N(C)C[C@H](OC)[C@@H](C)CN[C@H](C)CO3)c1,-6.2,11.4[16.7 µM],/,3.0,-3.5,4.6
C[C@H](CO)N1C[C@H](C)[C@H](CN(C)C(=O)C2CCCCC2)Oc2cc(Br)ccc2S1(=O)=O,-1.5,55.2*[16.7 µM],/,-2.6,-2.7,-23.9
Clc1ccc(CSc2nnc(-c3ccncc3)o2)cc1,/,63.3*,/,/,21.2,/
O=C(C[C@@H]1C=C[C@@H](NC(=O)Nc2ccc3c(c2)OCO3)[C@H](CO)O1)NCc1ccc(F)cc1,-1.3,59.2*[16.7 µM],10.3,-1.8,-5.4,/
COc1ccc(N=C2SCC(c3ccc(C)cc3)=NN2CCO)cc1,4.1,7.7,25.2,/,78.3*,1.0
CO[C@H]1CN(C)C(=O)c2ccc(NC(C)=O)cc2OC[C@H](C)N(C(=O)c2ccncc2)C[C@@H]1C,4.7,/,/,1.6,8.2,-1.9
CCCCCn1c2c(c(=N)c3ccccc31)CCC2,22.2,18.9,66.7*,0.0,1.5,8.0
CN(CC(=O)Nc1ccc(Cl)c(C(F)(F)F)c1)C(=O)C1CCCO1 (stereo not drawn),-6.6,/,0.3,-1.7,-2.5,0.9
COc1cccc(C2=CC(c3ccccc3)n3nnnc3N2)c1 (stereo not drawn),14.4,/,/,15.4*,-3.5,/
C[C@@H]1CN([C@@H](C)CO)C(=O)c2cc(-c3ccncc3)cnc2O[C@H]1CN(C)C(=O)Nc1ccc2c(c1)OCO2,3.2,4.0[16.7 µM],/,-0.3,8.7,-0.7
COc1cccc(-c2ccc(C3[C@@H]4CN(S(=O)(=O)c5cccc(OC)c5)C[C@H]3N4)cc2)c1 (stereo partly drawn),2.9,/,-12.5,21.4*!,-24.3,6.4
COc1cccc(-c2cc(NC=O)c3ncc(-c4cc(OC)c(OC)c(OC)c4)n3c2)c1,52.6*,-269.0,26.2,0.9,-47.4,4.4
COc1ccc(NC(=O)Nc2ccc3c(c2)C(=O)N([C@@H](C)CO)C[C@H](C)[C@H](CN(C)Cc2ccncc2)OCCCC[C@@H](C)O3)cc1,-2.9,2.5[16.7 µM],-10.5,0.6,0.4,/
CC(=O)Nc1ccc(NC(=O)CSc2nc3ccccc3c(=O)n2CCCN2CCOCC2)cc1,-13.2,14.6,8.0,0.3,-7.0,-6.0
Cc1ccc(S(=O)(=O)N(C)C[C@@H]2Oc3ccc(NS(=O)(=O)c4ccc(Cl)cc4)cc3CC(=O)N([C@H](C)CO)C[C@@H]2C)cc1,0.0,56.0*[16.7 µM],27.2,1.6,9.9,/
Cc1ccc(OCCCCNC(C)c2ccccc2)c(C)c1 (stereo not drawn),20.5,96.3*,10.1,-3.2,4.0,12.6
C[C@H]1CN([C@@H](C)CO)C(=O)c2cc(C#CCc3ccccc3)cnc2O[C@H]1CN(C)Cc1ccccc1,22.3,/,20.4,1.5,1.9,/
CCC1(C)Cc2ccccc2-c2[nH]c(=S)[nH]c(=O)c21 (stereo not drawn),15.4,-9.5,0.7,2.9,16.4,-0.8
COc1ccc2c3c(n(C)c2c1)[C@@H](CO)N(Cc1ccccc1)CC31CN(C(=O)Nc2cccc(F)c2)C1,2.5,6.0[16.7 µM],/,0.8,/,/
S=C(NN=Cc1ccc2c(c1)OCO2)NN=Cc1ccc2c(c1)OCO2,-13.6,-0.7,-37.6,5.0,-7.1,-1.8
CCc1nnc(NC(=O)CCS(=O)(=O)Cc2ccccc2)s1,-10.1,-5.1,8.3,2.9,/,2.6
O=S(=O)(c1ccccc1)[C@@]1(c2ccccc2)C[C@@H]2ON=C(c3cccc(Br)c3)[C@@H]2C1,18.5,79.1*,41.5,4.8,-3.0,10.5
